This note sets out measurements from ChEMBL document CHEMBL5696442, “Discovery of type II inhibitors of TGFβ-activated kinase 1 (TAK1) and mitogen-activated protein kinase kinase kinase kinase 2 (MAP4K2)” (J Med Chem, 2015).

In assay [1] the target is Cyclin-dependent kinase 17 (Homo sapiens) (UniProt Q00537). Briefly: Inhibition of PCTAIRE2 Lys2 labeling site in human A-375 cells at 5 uM by KiNativ Profiling analysis relative to control. It is filed as cell-based.
Assay [2] deals with T1, Proto-oncogene tyrosine-protein kinase Src (Homo sapiens, UniProt P12931). Briefly: Inhibition of SRC Lys1 labeling site in human A-375 cells at 0.5 uM by KiNativ Profiling analysis relative to control. It is filed as cell-based.
T1 sequence (P12931 2-536 limits assumed): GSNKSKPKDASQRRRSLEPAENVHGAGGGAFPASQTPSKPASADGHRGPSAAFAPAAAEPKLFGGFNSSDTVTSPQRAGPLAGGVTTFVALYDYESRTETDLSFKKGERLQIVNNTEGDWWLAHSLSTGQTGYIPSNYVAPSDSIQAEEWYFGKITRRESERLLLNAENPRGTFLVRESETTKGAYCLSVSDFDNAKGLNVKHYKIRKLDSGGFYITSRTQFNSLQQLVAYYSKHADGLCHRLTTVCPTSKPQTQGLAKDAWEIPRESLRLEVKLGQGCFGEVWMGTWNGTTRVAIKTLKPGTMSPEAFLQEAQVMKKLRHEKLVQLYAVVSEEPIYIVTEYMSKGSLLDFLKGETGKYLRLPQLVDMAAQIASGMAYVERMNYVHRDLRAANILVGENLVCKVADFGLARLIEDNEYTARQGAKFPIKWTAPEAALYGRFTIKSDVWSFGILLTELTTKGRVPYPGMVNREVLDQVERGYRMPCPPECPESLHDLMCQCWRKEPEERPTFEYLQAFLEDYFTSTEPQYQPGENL
For assay [3], the target named is T1, Proto-oncogene tyrosine-protein kinase Src. In words: Inhibition of SRC (unknown origin) Lys1 labeling site by KiNativ Profiling analysis.
Assay [4] addresses Cyclin-dependent kinase 8 (Homo sapiens) (UniProt P49336). In words: Inhibition of CDK8 Lys2 labeling site in human A-375 cells at 5 uM by KiNativ Profiling analysis relative to control. It is filed as cell-based. The gist of the method: (§1)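 Live A375 melanoma cells were treated with compound at 5 or 0.5 μM. The cells were then lysed, and the lysates were labeled with a lysine-reactive ATP or ADP-biotin acyl probe (KiNativ). Inhibition is the compound's protection of each kinase labeling-site peptide from probe labeling, relative to untreated control.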

In assay [5] the target is Mitogen-activated protein kinase kinase kinase 11 (Homo sapiens) (UniProt Q16584). Briefly: Inhibition of MLK3 Lys2 labeling site in human A-375 cells at 5 uM by KiNativ Profiling analysis relative to control. It is filed as cell-based.
Sequence of Mitogen-activated protein kinase kinase kinase 11 (Homo sapiens) (Q16584 whole entry, looked up): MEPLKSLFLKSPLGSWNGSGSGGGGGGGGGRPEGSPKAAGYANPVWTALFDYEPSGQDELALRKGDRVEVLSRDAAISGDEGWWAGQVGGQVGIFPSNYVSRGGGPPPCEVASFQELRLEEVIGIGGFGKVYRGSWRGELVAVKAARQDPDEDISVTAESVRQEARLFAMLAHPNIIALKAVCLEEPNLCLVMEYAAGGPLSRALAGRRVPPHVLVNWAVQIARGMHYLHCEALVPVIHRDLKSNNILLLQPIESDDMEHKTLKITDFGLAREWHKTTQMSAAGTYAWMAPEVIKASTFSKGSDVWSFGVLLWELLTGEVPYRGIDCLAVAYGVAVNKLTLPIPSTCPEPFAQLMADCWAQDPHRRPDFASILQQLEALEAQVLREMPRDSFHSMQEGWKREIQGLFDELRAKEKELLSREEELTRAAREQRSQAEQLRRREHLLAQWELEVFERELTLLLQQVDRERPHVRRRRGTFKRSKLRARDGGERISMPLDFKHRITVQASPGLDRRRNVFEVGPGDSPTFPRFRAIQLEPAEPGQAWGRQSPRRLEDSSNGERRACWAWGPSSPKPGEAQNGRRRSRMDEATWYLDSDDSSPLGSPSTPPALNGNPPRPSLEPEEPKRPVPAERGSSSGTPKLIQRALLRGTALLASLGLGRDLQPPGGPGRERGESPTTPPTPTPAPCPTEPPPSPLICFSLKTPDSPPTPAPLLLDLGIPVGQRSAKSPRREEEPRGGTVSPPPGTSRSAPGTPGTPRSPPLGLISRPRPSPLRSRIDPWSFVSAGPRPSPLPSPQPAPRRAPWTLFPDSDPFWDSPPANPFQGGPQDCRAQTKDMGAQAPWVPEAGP
The target in assay [6] is Serine/threonine-protein kinase 24 (Homo sapiens) (UniProt Q9Y6E0). In words: Inhibition of MST3 ACT labeling site in human A-375 cells at 5 uM by KiNativ Profiling analysis relative to control. It is filed as cell-based.
The target of assay [7] is Cyclin-dependent kinase 2 (Homo sapiens) (UniProt P24941). Briefly: Inhibition of CDK2 Lys2 labeling site in human A-375 cells at 0.5 uM by KiNativ Profiling analysis relative to control. It is filed as cell-based. The gist of the method:
as §1

The target of assay [8] is Cyclin-dependent kinase 4 (Homo sapiens) (UniProt P11802). Briefly: Inhibition of CDK4 Lys2 labeling site in human A-375 cells at 0.5 uM by KiNativ Profiling analysis relative to control. In kind it is cell-based. The gist of the method: as §1
Assay [9] addresses Casein kinase II subunit alpha (Homo sapiens) (UniProt P68400). Briefly: Inhibition of CK2a1 Protein Kinase Domain in human A-375 cells at 0.5 uM by KiNativ Profiling analysis relative to control. It is filed as cell-based. The essentials:
as §1

In assay [10] the target is Phosphatidylinositol 3-kinase catalytic subunit type 3 (Homo sapiens) (UniProt Q8NEB9). Briefly: Inhibition of PIK3C3 ATP labeling site in human A-375 cells at 0.5 uM by KiNativ Profiling analysis relative to control. It is filed as cell-based.
Sequence of Phosphatidylinositol 3-kinase catalytic subunit type 3 (Homo sapiens) (Q8NEB9 whole entry): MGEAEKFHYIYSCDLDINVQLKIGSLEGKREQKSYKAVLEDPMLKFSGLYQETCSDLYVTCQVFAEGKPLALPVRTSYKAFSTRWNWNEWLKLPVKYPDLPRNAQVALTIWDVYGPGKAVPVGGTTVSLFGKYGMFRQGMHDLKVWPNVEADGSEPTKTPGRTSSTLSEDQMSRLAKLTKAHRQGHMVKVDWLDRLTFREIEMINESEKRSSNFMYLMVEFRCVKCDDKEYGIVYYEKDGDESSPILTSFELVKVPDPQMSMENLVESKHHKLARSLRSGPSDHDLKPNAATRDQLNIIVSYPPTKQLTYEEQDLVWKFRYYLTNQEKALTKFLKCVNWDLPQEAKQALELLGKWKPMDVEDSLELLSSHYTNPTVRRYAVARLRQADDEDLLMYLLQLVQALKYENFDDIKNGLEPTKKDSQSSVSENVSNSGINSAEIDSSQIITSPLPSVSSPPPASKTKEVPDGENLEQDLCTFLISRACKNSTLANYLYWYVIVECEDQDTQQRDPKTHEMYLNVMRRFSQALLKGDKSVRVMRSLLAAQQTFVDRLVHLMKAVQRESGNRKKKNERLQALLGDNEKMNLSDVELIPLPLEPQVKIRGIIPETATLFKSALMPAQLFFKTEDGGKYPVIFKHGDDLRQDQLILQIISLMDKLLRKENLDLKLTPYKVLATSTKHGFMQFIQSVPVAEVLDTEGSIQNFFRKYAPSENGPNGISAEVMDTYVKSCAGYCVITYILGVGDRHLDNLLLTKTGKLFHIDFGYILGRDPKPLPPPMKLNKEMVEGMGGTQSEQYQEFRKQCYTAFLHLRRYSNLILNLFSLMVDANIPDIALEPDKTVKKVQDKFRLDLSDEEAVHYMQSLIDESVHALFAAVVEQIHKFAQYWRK
Assay [11] has as its target Serine/threonine-protein kinase SMG1 (Homo sapiens) (UniProt Q96Q15). In words: Inhibition of SMG1 ATP labeling site harbouring SYPYLFKGLEDLHLDER in human A-375 cells at 0.5 uM by KiNativ Profiling analysis relative to control. It is filed as cell-based. The gist of the method:
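Live A375 melanoma cells treated with compound at 5 or 0.5 μM, then lysed. Lysate kinases were labeled with a lysine-reactive ATP or ADP-biotin probe. Inhibition was read as protection of labeling sites from the probe.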

The target in assay [12] is Serine/threonine-protein kinase WNK2 (Homo sapiens) (UniProt Q9Y3S1). In words: Inhibition of Wnk2 Lys2 labeling site in human A-375 cells at 0.5 uM by KiNativ Profiling analysis relative to control. In kind it is cell-based.
Assay [13] addresses Cyclin-dependent kinase 2 (Homo sapiens) (UniProt P24941). In words: Inhibition of CDK2 Lys2 labeling site in human A-375 cells at 0.05 uM by KiNativ Profiling analysis relative to control. It is filed as cell-based.
In assay [14] the target is T2, Serine/threonine-protein kinase TBK1 (Homo sapiens) (UniProt Q9UHD2).
T2 sequence (whole entry): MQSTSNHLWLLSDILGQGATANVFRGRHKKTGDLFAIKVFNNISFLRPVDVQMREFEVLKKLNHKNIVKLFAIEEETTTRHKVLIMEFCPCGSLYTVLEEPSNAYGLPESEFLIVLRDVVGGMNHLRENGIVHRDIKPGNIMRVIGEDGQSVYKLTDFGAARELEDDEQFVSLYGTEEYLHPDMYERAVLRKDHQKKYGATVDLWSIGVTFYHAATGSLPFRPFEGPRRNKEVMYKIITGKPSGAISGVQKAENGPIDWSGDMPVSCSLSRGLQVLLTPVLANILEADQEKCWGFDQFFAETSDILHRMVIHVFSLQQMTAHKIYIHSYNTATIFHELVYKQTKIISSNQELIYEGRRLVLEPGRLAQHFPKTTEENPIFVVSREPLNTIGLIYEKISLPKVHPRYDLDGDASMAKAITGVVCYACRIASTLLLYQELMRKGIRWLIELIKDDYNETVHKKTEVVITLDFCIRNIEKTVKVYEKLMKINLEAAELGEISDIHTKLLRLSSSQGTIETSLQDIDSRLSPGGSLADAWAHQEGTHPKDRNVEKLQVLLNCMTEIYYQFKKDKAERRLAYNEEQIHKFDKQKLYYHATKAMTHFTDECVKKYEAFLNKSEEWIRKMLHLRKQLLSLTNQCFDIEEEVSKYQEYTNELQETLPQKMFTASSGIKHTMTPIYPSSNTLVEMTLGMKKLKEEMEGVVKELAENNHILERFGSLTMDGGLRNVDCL
Briefly: Inhibition of TBK1 Lys2 labeling site in human A-375 cells at 0.05 uM by KiNativ Profiling analysis relative to control. It is filed as cell-based.

The target of assay [15] is Mitogen-activated protein kinase 8 (Homo sapiens, UniProt P45983). In words: Inhibition of JNK1 Lys2 labeling site in human A-375 cells at 0.05 uM by KiNativ Profiling analysis relative to control. In kind it is cell-based.
Sequence of Mitogen-activated protein kinase 8 (P45983 whole entry): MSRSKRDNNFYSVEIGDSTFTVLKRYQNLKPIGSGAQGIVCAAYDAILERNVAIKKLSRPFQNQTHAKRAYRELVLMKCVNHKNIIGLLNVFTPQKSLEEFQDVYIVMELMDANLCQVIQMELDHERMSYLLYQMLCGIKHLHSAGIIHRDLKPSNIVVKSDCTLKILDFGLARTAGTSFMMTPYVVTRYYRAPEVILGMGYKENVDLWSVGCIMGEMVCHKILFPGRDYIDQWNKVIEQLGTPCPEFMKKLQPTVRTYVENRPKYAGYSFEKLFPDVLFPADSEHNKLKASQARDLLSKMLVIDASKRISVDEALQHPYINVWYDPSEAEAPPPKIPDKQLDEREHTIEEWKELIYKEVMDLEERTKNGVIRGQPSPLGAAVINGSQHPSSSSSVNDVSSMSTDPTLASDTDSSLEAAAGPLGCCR
Assay [16] deals with T3, Mitogen-activated protein kinase 12 (Homo sapiens) (UniProt P53778).
T3 sequence (whole entry): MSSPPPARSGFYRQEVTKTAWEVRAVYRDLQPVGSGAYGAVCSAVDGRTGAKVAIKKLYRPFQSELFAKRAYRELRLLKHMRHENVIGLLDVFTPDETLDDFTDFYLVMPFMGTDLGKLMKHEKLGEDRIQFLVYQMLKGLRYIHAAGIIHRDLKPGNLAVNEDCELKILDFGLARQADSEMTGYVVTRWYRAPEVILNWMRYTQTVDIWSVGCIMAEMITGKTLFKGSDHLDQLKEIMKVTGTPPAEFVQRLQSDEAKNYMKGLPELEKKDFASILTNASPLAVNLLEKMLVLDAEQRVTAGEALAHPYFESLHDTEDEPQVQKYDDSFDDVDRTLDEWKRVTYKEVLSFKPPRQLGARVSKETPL
Briefly: Inhibition of p38 gamma Lys2 labeling site in human A-375 cells at 0.05 uM by KiNativ Profiling analysis relative to control. It is filed as cell-based.

Assay [17] deals with Serine/threonine-protein kinase WNK4 (Homo sapiens) (UniProt Q96J92). In words: Inhibition of Wnk4 ACT labeling site in human A-375 cells at 0.05 uM by KiNativ Profiling analysis relative to control. In kind it is cell-based.
Sequence of Serine/threonine-protein kinase WNK4 (Homo sapiens) (Q96J92 whole entry): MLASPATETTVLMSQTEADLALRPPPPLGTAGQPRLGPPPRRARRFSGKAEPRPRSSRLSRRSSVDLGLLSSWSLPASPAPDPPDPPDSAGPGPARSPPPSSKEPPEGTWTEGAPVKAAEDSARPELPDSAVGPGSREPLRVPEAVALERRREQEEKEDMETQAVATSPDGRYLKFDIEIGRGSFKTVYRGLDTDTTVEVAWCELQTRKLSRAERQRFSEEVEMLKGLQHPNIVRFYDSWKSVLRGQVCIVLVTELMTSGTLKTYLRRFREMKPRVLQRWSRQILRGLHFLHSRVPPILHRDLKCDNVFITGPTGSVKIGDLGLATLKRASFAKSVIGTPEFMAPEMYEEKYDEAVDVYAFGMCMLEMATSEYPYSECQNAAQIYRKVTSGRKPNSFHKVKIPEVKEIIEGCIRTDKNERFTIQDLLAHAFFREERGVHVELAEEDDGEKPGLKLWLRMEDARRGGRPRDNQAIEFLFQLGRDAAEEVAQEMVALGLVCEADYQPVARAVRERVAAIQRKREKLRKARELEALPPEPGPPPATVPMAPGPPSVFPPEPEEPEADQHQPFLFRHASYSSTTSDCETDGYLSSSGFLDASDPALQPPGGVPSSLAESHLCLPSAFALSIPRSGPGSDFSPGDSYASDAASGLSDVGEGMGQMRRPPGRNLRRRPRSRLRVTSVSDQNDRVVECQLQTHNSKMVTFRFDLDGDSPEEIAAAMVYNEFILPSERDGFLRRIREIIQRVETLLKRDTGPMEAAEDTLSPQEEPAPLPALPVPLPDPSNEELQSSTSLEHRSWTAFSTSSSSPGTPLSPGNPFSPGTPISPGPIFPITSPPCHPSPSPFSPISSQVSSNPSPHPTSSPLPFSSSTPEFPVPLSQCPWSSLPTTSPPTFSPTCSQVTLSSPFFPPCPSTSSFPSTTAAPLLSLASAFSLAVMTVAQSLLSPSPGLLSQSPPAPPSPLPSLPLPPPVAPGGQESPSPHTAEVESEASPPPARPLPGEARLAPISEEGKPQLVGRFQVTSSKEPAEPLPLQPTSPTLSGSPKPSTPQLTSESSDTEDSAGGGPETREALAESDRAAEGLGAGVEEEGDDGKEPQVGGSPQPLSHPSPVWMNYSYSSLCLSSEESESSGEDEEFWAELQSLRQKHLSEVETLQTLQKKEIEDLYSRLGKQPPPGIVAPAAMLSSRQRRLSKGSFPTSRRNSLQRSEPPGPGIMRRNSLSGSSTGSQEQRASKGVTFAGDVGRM
The target of assay [18] is Mitogen-activated protein kinase kinase kinase kinase 4 (Homo sapiens, UniProt O95819). In words: Inhibition of ZC1/HGK Lys2 labeling site in human A-375 cells at 0.05 uM by KiNativ Profiling analysis relative to control. In kind it is cell-based.
Assay [19] can be described thus: Inhibition of IL-1 induced p38 MAPK phosphorylation level in wild type mouse MEF cells at 500 nM incubated for 1 hr followed by IL-1 stimulation by Western blot analysis relative to control. In kind it is functional.

Sequence of Casein kinase II subunit alpha (Homo sapiens) (P68400 whole entry, looked up, the tested form may be a part): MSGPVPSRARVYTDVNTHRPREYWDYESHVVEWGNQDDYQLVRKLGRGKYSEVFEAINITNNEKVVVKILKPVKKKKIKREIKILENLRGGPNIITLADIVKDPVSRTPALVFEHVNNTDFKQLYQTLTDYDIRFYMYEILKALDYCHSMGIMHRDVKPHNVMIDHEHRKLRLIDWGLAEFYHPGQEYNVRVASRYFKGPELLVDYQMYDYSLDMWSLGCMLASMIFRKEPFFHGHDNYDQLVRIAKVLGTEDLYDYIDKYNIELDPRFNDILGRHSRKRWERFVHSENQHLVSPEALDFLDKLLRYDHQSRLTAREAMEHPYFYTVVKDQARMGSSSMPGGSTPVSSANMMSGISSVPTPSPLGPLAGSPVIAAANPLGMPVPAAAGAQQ
Sequence of Cyclin-dependent kinase 17 (Homo sapiens) (Q00537 whole entry, looked up): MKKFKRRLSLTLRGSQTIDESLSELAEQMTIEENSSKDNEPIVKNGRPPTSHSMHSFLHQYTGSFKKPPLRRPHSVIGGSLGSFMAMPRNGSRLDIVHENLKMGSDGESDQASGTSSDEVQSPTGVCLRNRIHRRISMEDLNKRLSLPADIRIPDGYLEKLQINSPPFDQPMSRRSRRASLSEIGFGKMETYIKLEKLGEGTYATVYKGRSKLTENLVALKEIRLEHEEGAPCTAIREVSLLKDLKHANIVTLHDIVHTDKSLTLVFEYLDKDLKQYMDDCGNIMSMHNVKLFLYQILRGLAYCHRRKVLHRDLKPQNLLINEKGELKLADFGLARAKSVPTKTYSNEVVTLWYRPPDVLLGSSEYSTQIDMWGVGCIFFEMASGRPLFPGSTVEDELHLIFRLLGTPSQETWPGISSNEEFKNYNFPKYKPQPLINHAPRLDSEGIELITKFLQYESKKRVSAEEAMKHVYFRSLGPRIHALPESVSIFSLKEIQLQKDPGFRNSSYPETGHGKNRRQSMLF

The inhibition is the drop in the measured response relative to a control, in per cent. Usually IC50 stands for the midpoint of a concentration-inhibition curve. Higher therefore signals lower potency. Take `CCN1CCN(Cc2ccc(NC(=O)c3ccc(C)c(/C=C/c4cnc5[nH]ccc5c4OC)c3)cc2C(F)(F)F)CC1`: the inhibition stood at 27.8% in assay [1]; 72.5% in assay [2]; 16.9% in assay [4]; 81.1% in assay [5]; 13.7% in [6]; 19.4% in [7]. In addition, the inhibition was 9.2% in [8]; 12.9% in assay [9]; 51.6% in [10]; 33.7% in assay [11]; 7.9% in assay [12]; 13.3% in [13]. The inhibition in assay [14] stood at 19.8%; in assay [15], 23.9%; in [16] it was 24.3%; in assay [17], 10.1%; in assay [18] it was 19.5%. Besides, inhibition in assay [3] was half-maximal at 204 nM (IC50).
For the compound `CNc1cc(Oc2cc(C(=O)Nc3cc(-n4cnc(C)c4)cc(C(F)(F)F)c3)ccc2C)ncn1`, the inhibition at 0.5 µM in assay [19] was 50%.
`CCN1CCN(Cc2ccc(NC(=O)c3ccc(C)c(Oc4ccnc5[nH]ccc45)c3)cc2C(F)(F)F)CC1`: the inhibition in [1] was found to be 87%; in assay [2], 77.2%; in assay [4], 18%; in [5] it was 9.5%; in assay [6], 35.1%; in assay [7], 4.5%. For the same compound, the inhibition in assay [8] was 5.7%; in [9], 2%; in assay [10], 36.8%; in assay [11] it was 3%; in assay [12], -3%; in [13], 16.2%. Further, the inhibition was 29.2% in assay [14]; 50.3% in assay [15]; 64.9% in assay [16]; 10.3% in assay [17]; 32.6% in [18]. Further, 113 nM corresponded to half-maximal inhibition in assay [3] (IC50).
For the compound `CNc1cc(Oc2cc(C(=O)Nc3cc(N4CCN(C)CC4)cc(C(F)(F)F)c3)ccc2C)ncn1`, the inhibition at 0.5 µM in [19] was found to be 50%.
